A short description of data set [1]: Time required to reach maximum concentration (Cmax) after oral administration in rat. The settings on record: in vivo. Type of data set: ADME, organism-based.
Data set [2] can be described thus: Plasma half life was observed after intravenous administration in rat. Type of data set: ADME, organism-based. The method in brief:
(§1)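 Male SD rats (233-264 g), 3 per group, given a 1 μmol/kg intravenous bolus into a tail vein in DMA:PEG400:citrate buffer (40:40:20), formulated at 2 μmol/mL. No anaesthesia. Tail-vein blood was sampled at 2, 10, 30, 60, 120, 240 and 360 min. Plasma was ethanol-precipitated and analysed by LC-MS/MS against spiked-plasma standard curves. Values are mean ± SD.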

Data set [3] can be described thus: Plasma clearance was observed after intravenous administration in rat. The class given is ADME, organism-based. The method in brief: as §1
Data set [4] has as its target T1, Dihydrofolate reductase (Rattus norvegicus, UniProt Q920D2).
T1 sequence (Q920D2 whole entry): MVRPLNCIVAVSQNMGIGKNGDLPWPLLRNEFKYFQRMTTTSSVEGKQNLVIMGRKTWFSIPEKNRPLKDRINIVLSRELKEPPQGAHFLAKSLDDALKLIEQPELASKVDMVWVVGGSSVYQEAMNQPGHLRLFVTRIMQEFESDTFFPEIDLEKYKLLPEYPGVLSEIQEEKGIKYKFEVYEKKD
Kind of data set: Ability to inhibit recombinant rat liver dihydrofolate reductase.

Data set [5] deals with Rattus norvegicus. Kind of data set: Mean peak plasma concentration was observed after oral administration in rat. The settings on record: in vivo. Type of data set: ADME, organism-based. Further details: route oral.
Data set [6] is described as follows: Oral bioavailability. Type of data set: ADME, organism-based. The settings on record: rat, in vivo.
Data set [7] deals with T2, Dihydrofolate reductase (Homo sapiens, UniProt P00374).
T2 sequence (P00374 whole entry): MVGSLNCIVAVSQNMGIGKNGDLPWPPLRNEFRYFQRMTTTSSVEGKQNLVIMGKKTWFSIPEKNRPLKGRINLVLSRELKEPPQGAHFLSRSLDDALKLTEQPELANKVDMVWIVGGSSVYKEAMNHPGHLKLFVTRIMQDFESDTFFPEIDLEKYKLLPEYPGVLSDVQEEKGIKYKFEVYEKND
Kind of data set: Ability to inhibit recombinant human dihydrofolate reductase.

For data set [8], the system named is Rattus norvegicus. Kind of data set: Area under curve in male SD rats was observed after oral administration in rat. The class given is ADME, organism-based. The settings on record: in vivo.
Data set [9] concerns Rattus norvegicus. The experiment in a line: Mean peak plasma concentration was observed after intravenous administration in rat. Also on record: route intravenous. The settings on record: in vivo. Type of data set: ADME, organism-based. The method, boiled down:
as §1

Data set [10] has as its system Rattus norvegicus. Kind of data set: Area under curve in male SD rats was observed after intravenous administration in rat. The settings on record: in vivo. The class given is ADME, organism-based. The method in brief:
as §1

Data set [11] is described as follows: Volume of distribution at steady state was observed after intravenous administration in rat. The settings on record: in vivo, read-out: Vss. Type of data set: ADME, organism-based. The method, boiled down: as §1
Data set [12] is described as follows: plasma half life was observed after intravenous administration in rat. The class given is ADME, organism-based. The method, boiled down: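 Male SD rats (233-264 g), three per route; 1 μmol/kg given as a tail-vein bolus in DMA:PEG400:citrate buffer (40:40:20) vehicle at 2 μmol/mL, no anaesthesia. Tail-vein blood sampled at 2, 10, 30, 60, 120, 240 and 360 min; plasma ethanol-precipitated and analysed by LC-MS/MS against spiked-plasma standard curves. Values are means ± SD, n = 3.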

A short description of data set [13]: time required to reach maximum concentration (Cmax) after oral administration in rat. Type of data set: ADME, organism-based. The settings on record: in vivo.
Data set [14] can be described thus: volume of distribution at steady state was observed after intravenous administration in rat. Type of data set: ADME, organism-based. The settings on record: in vivo, read-out: Vss. The method, boiled down:
as §1

The nature of data set [15]: plasma clearance was observed after intravenous administration in rat. Type of data set: ADME, organism-based. The method in brief: as §1
Data set [16] has as its system Rattus norvegicus. Kind of data set: mean peak plasma concentration was observed after intravenous administration in rat. Type of data set: ADME, organism-based. Further details: route intravenous. The settings on record: in vivo. The method in brief:
as §1

Data set [17] deals with Rattus norvegicus. Kind of data set: mean peak plasma concentration was observed after oral administration in rat. Type of data set: ADME, organism-based. Also on record: route oral. The settings on record: in vivo.

Each structure is given as a SMILES string.

For orientation: Tmax means the time at which the peak concentration occurs. As a reminder, the half-life is the time needed for the level to fall by half in the phase considered. The low end stands for fast loss, the high end for slow loss. For orientation: clearance means a measure of how efficiently the substance is removed, as volume per time. By IC50 is commonly meant the concentration that gives 50% inhibition. As usually defined, the Cmax is the highest concentration seen after dosing. Broadly, the bioavailability is the share of a dose that reaches the circulation, judged against a reference dose that is usually intravenous. As usually defined, the AUC is the area under the concentration-time curve, a measure of exposure. The low end stands for low exposure, the high end for high exposure. Turning to `Nc1nc(N)c2cc(COC(=O)c3ccc(C(=O)N[C@@H](CCC(=O)O)C(=O)O)cc3)ccc2n1`, the Tmax in data set [1] is 40.2 min. The same compound gave a half-life in [2] of 60 min. The compound further displayed a clearance in data set [3] of 15 mL/min/kg. The IC50 at Dihydrofolate reductase [4] worked out at 19.3 nM; on Dihydrofolate reductase [7], 125 nM. The Cmax is 144 nM with Rattus norvegicus [5] and 9.17 µM in the data set on Rattus norvegicus [9]. The bioavailability in data set [6] was 3.4%. Besides, in the data set with Rattus norvegicus [8], the AUC is 384 nM·h. Moreover, the AUC inf in the data set on Rattus norvegicus [10] was 1230 nM·h. In addition, the Vd in data set [11] was found to be 0.42 L/kg.

Regarding `Nc1nc(N)c2nc(COC(=O)c3ccc(C(=O)N[C@@H](CCC(=O)O)C(=O)O)cc3)cnc2n1`, at Dihydrofolate reductase [4], the IC50 came to 120 nM.

On to `CN(Cc1cnc2nc(N)nc(N)c2n1)c1ccc(C(=O)N[C@@H](CCC(=O)O)C(=O)O)cc1` [METHOTREXATE], for which the half-life in data set [12] is 54 min. In data set [13], the Tmax was found to be 40.2 min. Moreover, in data set [14], the Vd came out at 0.36 L/kg. In [15], this compound showed a clearance of 11 mL/min/kg. The Cmax was 8.26 µM in the data set with Rattus norvegicus [16] and 266 nM with Rattus norvegicus [17]. The compound also had a bioavailability in [6] of 5.8%. This compound also displayed an AUC with Rattus norvegicus [8] of 838 nM·h. The compound further returned an AUC inf with Rattus norvegicus [10] of 1560 nM·h.

These data come from ChEMBL document CHEMBL1133691 (J Med Chem, 2000).
